In ChEMBL document CHEMBL4364301 (Eur J Med Chem, 2019):

Experiments:
DU-145 [1] = test: Antiproliferative activity against human DU145 cells assessed as T/C value at 1 x 10^-1 uM incubated for 96 hrs by propidium iodide based 2D monolayer assay; assay type: functional
How it was run: (§1)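 After 24 h recovery, compound in medium or medium alone (control wells) was added at 10 half-log concentrations from 0.0032 to 100 µM, in triplicate, with at most 0.3% DMSO. After 96 h, wells were PBS-washed, stained with 7 µg/ml PI and 0.1% Triton X-100, and fluorescence read at 530/620 nm. IC50 came from a 4-parameter fit, geometric mean.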

CWR22R [2] = test: Antiproliferative activity against human 22Rv1 cells assessed as T/C value at 3.2 x 10^-2 uM incubated for 96 hrs by propidium iodide based 2D monolayer assay; assay type: functional
How it was run: as §1, with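 “Cells were kept in RPMI 1640 with 25 mM HEPES, 10% FCS and gentamicin at 37 °C under 5% CO2, and plated at 4,000-20,000 cells/well. After 24” for “After 24”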

CWR22R [3] = test: Antiproliferative activity against human 22Rv1 cells assessed as T/C value at 1 x 10^2 uM incubated for 96 hrs by propidium iodide based 2D monolayer assay; assay type: functional
How it was run: as §1, with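 “Cells were kept in RPMI 1640 with 25 mM HEPES, 10% FCS and gentamicin at 37 °C under 5% CO2, and plated at 4,000-20,000 cells/well. After 24” for “After 24”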

LNCaP [4] = test: Antiproliferative activity against human LNCAP cells assessed as T/C value at 3.2 x 10^-1 uM incubated for 96 hrs by propidium iodide based 2D monolayer assay; assay type: functional
How it was run: as §1, with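 “Cells were kept in RPMI 1640 with 25 mM HEPES, 10% FCS and gentamicin at 37 °C under 5% CO2, and plated at 4,000-20,000 cells/well. After 24” for “After 24”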

CWR22R [5] = test: Antiproliferative activity against human 22Rv1 cells assessed as T/C value at 1 x 10^-1 uM incubated for 96 hrs by propidium iodide based 2D monolayer assay; assay type: functional
How it was run: as §1, with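 “Cells were kept in RPMI 1640 with 25 mM HEPES, 10% FCS and gentamicin at 37 °C under 5% CO2, and plated at 4,000-20,000 cells/well. After 24” for “After 24”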

VCaP [6] = test: Antiproliferative activity against human VCaP cells assessed as T/C value at 1 x 10^1 uM incubated for 96 hrs by propidium iodide based 2D monolayer assay; assay type: functional
How it was run: as §1, with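 “Cells were kept in RPMI 1640 with 25 mM HEPES, 10% FCS and gentamicin at 37 °C under 5% CO2, and plated at 4,000-20,000 cells/well. After 24” for “After 24”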

VCaP [7] = test: Antiproliferative activity against human VCaP cells assessed as T/C value at 3.2 x 10^-3 uM incubated for 96 hrs by propidium iodide based 2D monolayer assay; assay type: functional
How it was run: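 VCaP cells in RPMI 1640 with 10% FCS at 37 °C, 5% CO2, seeded 4,000–20,000 cells/well and left 24 h before dosing. Compounds from DMSO stocks were diluted in half-log steps in medium, 10 concentrations 0.0032–100 μM, triplicate wells, max 0.3% DMSO. After 96 h, cells were washed, stained with 7 μg/ml propidium iodide plus 0.1% Triton X-100 for 1–2 h at room temperature, and fluorescence read at ex 530/em 620 nm.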

DU-145 [8] = test: Antiproliferative activity against human DU145 cells assessed as T/C value at 1 x 10^-2 uM incubated for 96 hrs by propidium iodide based 2D monolayer assay; assay type: functional; how it was run: as §1
LNCaP [9] = test: Antiproliferative activity against human LNCAP cells assessed as T/C value at 1 x 10^1 uM incubated for 96 hrs by propidium iodide based 2D monolayer assay; assay type: functional
How it was run: as §1, with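 “Cells were kept in RPMI 1640 with 25 mM HEPES, 10% FCS and gentamicin at 37 °C under 5% CO2, and plated at 4,000-20,000 cells/well. After 24” for “After 24”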

LNCaP [10] = test: Antiproliferative activity against human LNCAP cells assessed as T/C value at 3.2 x 10^-3 uM incubated for 96 hrs by propidium iodide based 2D monolayer assay; assay type: functional
How it was run: as §1, with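 “Cells were kept in RPMI 1640 with 25 mM HEPES, 10% FCS and gentamicin at 37 °C under 5% CO2, and plated at 4,000-20,000 cells/well. After 24” for “After 24”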

LNCaP [11] = test: Antiproliferative activity against human LNCAP cells assessed as T/C value at 1 x 10^2 uM incubated for 96 hrs by propidium iodide based 2D monolayer assay; assay type: functional
How it was run: as §1, with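 “Cells were kept in RPMI 1640 with 25 mM HEPES, 10% FCS and gentamicin at 37 °C under 5% CO2, and plated at 4,000-20,000 cells/well. After 24” for “After 24”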

LNCaP [12] = test: Antiproliferative activity against human LNCAP cells assessed as T/C value at 1 x 10^-1 uM incubated for 96 hrs by propidium iodide based 2D monolayer assay; assay type: functional
How it was run: as §1, with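 “Cells were kept in RPMI 1640 with 25 mM HEPES, 10% FCS and gentamicin at 37 °C under 5% CO2, and plated at 4,000-20,000 cells/well. After 24” for “After 24”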

MCF7 [13] = test: Antiproliferative activity against human MCF7 cells assessed as T/C value at 1 x 10^-1 uM incubated for 96 hrs by propidium iodide based 2D monolayer assay; assay type: functional
MCF7 [14] = test: Antiproliferative activity against human MCF7 cells assessed as T/C value at 1 x 10^-2 uM incubated for 96 hrs by propidium iodide based 2D monolayer assay; assay type: functional
MCF7 [15] = test: Antiproliferative activity against human MCF7 cells assessed as T/C value at 3.2 x 10^-2 uM incubated for 96 hrs by propidium iodide based 2D monolayer assay; assay type: functional
MCF7 [16] = test: Antiproliferative activity against human MCF7 cells assessed as T/C value at 3.2 uM incubated for 96 hrs by propidium iodide based 2D monolayer assay; assay type: functional
MCF7 [17] = test: Antiproliferative activity against human MCF7 cells assessed as T/C value at 3.2 x 10^-1 uM incubated for 96 hrs by propidium iodide based 2D monolayer assay; assay type: functional
[18] = Metabolic stability in liver microsomes (unknown origin) assessed as half life at 3 uM measured upto 45 mins in presence of NADPH by LC-MS/MS analysis; assay type: ADME, Microsome
How it was run: (§2)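 Pooled liver microsomes at 0.5 mg/mL protein in 0.1 M phosphate buffer pH 7.4 were incubated with 3 μM compound (0.25% DMSO) at 37 °C. Reactions were started with 1 mM NADPH and sampled at 0, 5, 15, 30 and 45 min. A minus-NADPH control ran for 45 min. Reactions were quenched in methanol and analysed by LC-MS/MS to give CLint and t1/2.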

[19] = Protein binding in plasma (unknown origin) at 5 uM by LC-MS/MS analysis; assay type: ADME, cell-free; conditions: read-out: PPB (converted)
How it was run: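 Compound at 5 μM final in 100% plasma was dialysed against pH 7.4 buffer by equilibrium dialysis at 37 °C. Both sides were quantified by LC-MS/MS, unbound fraction was calculated, and results are given as % bound from duplicate experiments.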

[20] = biological target: Voltage-gated inwardly rectifying potassium channel KCNH2 (Homo sapiens, UniProt Q12809); test: Inhibition of human ERG expressed in CHO cells by whole-cell voltage-clamp analysis; assay type: cell-based
How it was run: (§3)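 CHO cells expressing hERG were held in Dulbecco's PBS with Ca/Mg, pH 7–7.2, at room temperature. Tail currents were recorded by automated whole-cell voltage clamp after 300 s exposure. […] Quinidine served as positive control and 0.25% DMSO buffer as negative control.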

[21] = Metabolic stability in liver microsomes (unknown origin) assessed as intrinsic clearance per mg of protein at 3 uM measured upto 45 mins in presence of NADPH by LC-MS/MS analysis; assay type: ADME, Microsome; conditions: read-out: CLH; how it was run: as §2
hERG (KCNH2) = hERG (KCNH2) (Homo sapiens, UniProt Q12809); test: Inhibition of human ERG expressed in CHO cells at 25 uM by whole-cell voltage-clamp analysis relative to control; assay type: cell-based; conditions: CHO cells expressing human ERG; how it was run: as §3
hERG (KCNH2), sequence (Q12809 whole entry): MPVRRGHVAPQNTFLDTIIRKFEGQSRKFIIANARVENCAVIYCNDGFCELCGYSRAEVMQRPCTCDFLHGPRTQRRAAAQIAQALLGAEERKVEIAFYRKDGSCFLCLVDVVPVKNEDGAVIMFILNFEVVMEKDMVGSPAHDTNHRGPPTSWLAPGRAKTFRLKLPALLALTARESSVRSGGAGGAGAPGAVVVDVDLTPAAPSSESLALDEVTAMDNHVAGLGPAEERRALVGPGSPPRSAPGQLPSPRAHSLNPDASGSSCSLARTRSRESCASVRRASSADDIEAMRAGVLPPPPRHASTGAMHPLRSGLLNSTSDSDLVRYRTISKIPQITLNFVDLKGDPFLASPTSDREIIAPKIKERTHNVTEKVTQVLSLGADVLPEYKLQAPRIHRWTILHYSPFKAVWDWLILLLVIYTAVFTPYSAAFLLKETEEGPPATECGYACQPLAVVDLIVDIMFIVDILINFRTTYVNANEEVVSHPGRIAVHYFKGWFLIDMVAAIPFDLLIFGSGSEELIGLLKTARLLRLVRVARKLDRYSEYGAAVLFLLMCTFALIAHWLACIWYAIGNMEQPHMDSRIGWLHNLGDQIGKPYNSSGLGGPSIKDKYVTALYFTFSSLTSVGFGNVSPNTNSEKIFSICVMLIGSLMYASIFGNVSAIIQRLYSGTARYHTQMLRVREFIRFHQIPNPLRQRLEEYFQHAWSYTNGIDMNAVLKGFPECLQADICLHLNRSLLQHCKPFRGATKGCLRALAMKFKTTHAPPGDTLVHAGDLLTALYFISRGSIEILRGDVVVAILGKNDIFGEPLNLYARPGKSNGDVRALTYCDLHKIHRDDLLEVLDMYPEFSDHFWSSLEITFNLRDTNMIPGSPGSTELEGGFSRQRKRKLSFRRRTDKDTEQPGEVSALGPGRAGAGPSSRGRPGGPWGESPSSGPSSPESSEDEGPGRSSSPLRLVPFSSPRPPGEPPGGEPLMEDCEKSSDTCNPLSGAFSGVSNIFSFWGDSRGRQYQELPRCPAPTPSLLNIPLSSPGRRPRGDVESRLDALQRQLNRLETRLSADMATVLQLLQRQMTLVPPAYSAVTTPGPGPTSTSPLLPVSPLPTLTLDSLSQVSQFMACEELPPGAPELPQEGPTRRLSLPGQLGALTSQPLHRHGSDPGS

Voltage-gated inwardly rectifying potassium channel KCNH2, sequence (Q12809 whole entry): as above

SMILES	T/C (DU-145 [1])	T/C (CWR22R [2])	T/C (CWR22R [3])	T/C (LNCaP [4])	T/C (CWR22R [5])	T/C (VCaP [6])	T/C (VCaP [7])	T/C (DU-145 [8])	T/C (LNCaP [9])	T/C (LNCaP [10])	T/C (LNCaP [11])	T/C (LNCaP [12])	further results
CC(O)(COc1cccc(S(F)(F)(F)(F)F)c1)C(=O)Nc1cc(C(F)(F)F)cc(C(F)(F)F)c1 (racemic)	119%	109%	2%	83%	99%	32%	111%	101%	2%	88%	2%	98%	
CC1(C)C(=O)N(c2ccc(C#N)cc2C(F)(F)F)C(=S)N1c1cccc(S(F)(F)(F)(F)F)c1	103%	107%	51%	85%	102%	59%	106%	104%	36%	83%	21%	94%	
CC1(C)C(=O)N(c2cccc(S(F)(F)(F)(F)F)c2)C(=S)N1c1cccc(C(F)(F)F)c1	101%	96%	55%	80%	96%	74%	104%	94%	23%	92%	22%	91%	
CC(O)(CSc1cc(C(F)(F)F)cc(C(F)(F)F)c1)C(=O)Nc1cccc(C(F)(F)C(F)(F)F)c1 (racemic)	135%	112%	5%	111%	106%	38%	104%	121%	8%	90%	7%	97%	T/C (MCF7 [13]): 111%; T/C (MCF7 [14]): 115%; T/C (MCF7 [15]): 118%; T/C (MCF7 [16]): 109%; T/C (MCF7 [17]): 121%
CC(O)(COc1cc(C(F)(F)F)cc(C(F)(F)F)c1)C(=O)Nc1ccc(S(F)(F)(F)(F)F)cc1 (racemic)	109%	99%	4%	93%	104%	23%	101%	103%	6%	90%	3%	99%	
CC(O)(COc1ccc(C(F)(F)C(F)(F)F)cc1)C(=O)Nc1cc(C(F)(F)F)cc(C(F)(F)F)c1 (racemic)	113%	115%	3%	93%	107%	19%	76%	108%	9%	91%	1%	96%	T/C (MCF7 [13]): 116%; T/C (MCF7 [14]): 100%; T/C (MCF7 [15]): 112%; T/C (MCF7 [16]): 57%; T/C (MCF7 [17]): 118%
CC(O)(COc1cccc(S(F)(F)(F)(F)F)c1)C(=O)Nc1ccc([N+](=O)[O-])c(C(F)(F)F)c1 (racemic)	118 - 124%	108 - 110%	2 - 3%	100 - 103%	106 - 110%	22%	103 - 109%	115 - 122%	1 - 3%	92 - 98%	1 - 2%	87 - 113%	half-life at 3 µM [18]: 7.18 h; fraction unbound at 5 µM [19]: 0.015; IC50 [20]: > 25 µM; microsomal CLint at 3 µM [21]: 3.21 µL/min/mg; inhibition at 25 µM (hERG (KCNH2)): 38.1%
CC(O)(COc1ccc(S(F)(F)(F)(F)F)cc1)C(=O)Nc1cc(C(F)(F)F)cc(C(F)(F)F)c1 (racemic)	109%	105%	4%	97%	106%	21%	105%	104%	8%	92%	1%	100%	half-life at 3 µM [18]: 7.5 h; fraction unbound at 5 µM [19]: 0.091; IC50 [20]: > 25 µM; microsomal CLint at 3 µM [21]: 3.08 µL/min/mg; inhibition at 25 µM (hERG (KCNH2)): 13.4%
CC(O)(COc1cc(C(F)(F)F)cc(C(F)(F)F)c1)C(=O)Nc1cccc(S(F)(F)(F)(F)F)c1 (racemic)	114%	110%	2%	67%	106%	37%	97%	104%	2%	89%	2%	76%	
CC(O)(COc1ccccc1C(F)(F)F)C(=O)Nc1ccc(S(F)(F)(F)(F)F)cc1 (racemic)	108 - 127%	100 - 108%	1 - 2%	83 - 84%	93 - 107%	11 - 28%	97 - 98%	103 - 119%	1 - 2%	91 - 100%	1 - 2%	83 - 84%	half-life at 3 µM [18]: 1.05 h; fraction unbound at 5 µM [19]: 0.014; IC50 [20]: > 25 µM; microsomal CLint at 3 µM [21]: 22 µL/min/mg; inhibition at 25 µM (hERG (KCNH2)): 26.3%
CC1(C)C(=O)N(c2ccc(C#N)cc2C(F)(F)F)C(=S)N1c1ccc(S(F)(F)(F)(F)F)cc1	114%	104%	12%	82%	98%	59%	93%	111%	12%	76%	7%	77%	
